Measured values taken from ChEMBL document CHEMBL3351236, “Prodrug oncrasin-266 improves the stability, pharmacokinetics, and safety of NSC-743380” (Bioorg Med Chem, 2014).
Active and inactive are the calls of the source. The rule behind the calls is not given here.

Assays:
Mus musculus [1] = assay: Toxicity in Balb/c mouse assessed as serum AST level at 150 mg/kg, ip dosed daily for 3 days using compound formulated in Solutol HS15 and ethyl alcohol measured on day 6; assay type: organism-based; parameters: dose 150 mg/kg, route intraperitoneal; conditions: in vivo, 72 h
[2] = Drug level in tumor of Balb/c mouse xenografted with human Calu3 cells at 60 mg/kg, iv using compound formulated in Solutol HS15 and ethyl alcohol measured after 24 hrs by HPLC/MS method; assay type: ADME, organism-based, Neoplasm, Calu-3; parameters: dose 60 mg/kg, route intravenous; conditions: read-out: Drug uptake
Outline: (§1)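 Nude mice bearing subcutaneous Calu3 xenografts, 1 mouse per treatment group. Organs and tumor were taken 24 h later and kept at −80°C, then homogenized in methanol (50 mg/ml) on ice. Homogenate was extracted with acetonitrile containing 0.2% formic acid plus an internal standard, centrifuged, and the supernatant analyzed by HPLC/MS.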

Tumour = assay: Drug level in tumor of Balb/c mouse xenografted with human Calu3 cells assessed as aldehyde metabolite level at 60 mg/kg, iv using compound formulated in Solutol HS15 and ethyl alcohol measured after 24 hrs by HPLC/MS method; assay type: ADME, organism-based, Neoplasm, Calu-3; parameters: dose 60 mg/kg, route intravenous; conditions: in vivo; outline: as §1
[3] = Stability in powder form in non-evacuated chambers at 37 degC after 1 to 14 days by HPLC method; assay type: physicochemical
Outline: (§2)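 Powders were kept at 4°C, room temperature (21°C) or 37°C and sampled for up to 90 days. Each aliquot was dissolved in DMSO, diluted with 9 volumes acetonitrile, and analyzed by HPLC for purity.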

[4] = Stability in powder form at 4 degC to 37 degC after 1 to 14 days by HPLC method; assay type: physicochemical; outline: as §2
Mus musculus [5] = assay: Toxicity in Balb/c mouse assessed as histopathological changes in liver at 150 mg/kg, ip dosed once using compound formulated in Solutol HS15 and ethyl alcohol measured after 48 hrs; conditions: in vivo
Mus musculus [6] = assay: Toxicity in Balb/c mouse assessed as serum AST level at 25 mg/kg, ip dosed daily for 8 days using compound formulated in Solutol HS15 and ethyl alcohol; conditions: in vivo, 192 h
Mus musculus [7] = assay: Toxicity in Balb/c mouse assessed as serum ALP level at 25 mg/kg, ip dosed daily for 8 days using compound formulated in Solutol HS15 and ethyl alcohol measured on day 6; assay type: organism-based; parameters: dose 25 mg/kg, route intraperitoneal; conditions: in vivo, 192 h
NCI-H1299 = assay: Anticancer activity against human H1299 cells at 0.03 to 30 uM by sulforhodamine B assay; assay type: functional, cell-based
Outline: (§3)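 Sulforhodamine B viability assay on lung cancer cells exposed to a range of compound concentrations for 3 days. Untreated reference: DMSO-treated cells set as 100. Values are mean ± SD of quadruplicate wells.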

NCI-H157 = assay: Anticancer activity against human NCI-H157 cells at 0.03 to 30 uM by sulforhodamine B assay; assay type: functional, cell-based; outline: as §3
[8] = Drug level in lung of Balb/c mouse xenografted with human Calu3 cells at 60 mg/kg, iv using compound formulated in Solutol HS15 and ethyl alcohol measured after 24 hrs by HPLC/MS method; assay type: ADME, organism-based, Calu-3; parameters: dose 60 mg/kg, route intravenous; conditions: read-out: Drug uptake; outline: as §1
[9] = Stability in injectable solution with Solutol HS15 and ethyl alcohol and 0.9% NaCl assessed as drug hydrolysis within 7 hrs at 37 degC by HPLC method; assay type: physicochemical; conditions: read-out: Drug degradation
Kidney = assay: Drug level in kidney of Balb/c mouse xenografted with human Calu3 cells assessed as aldehyde metabolite level at 60 mg/kg, iv using compound formulated in Solutol HS15 and ethyl alcohol measured after 24 hrs by HPLC/MS method; assay type: ADME, organism-based, Calu-3; parameters: dose 60 mg/kg, route intravenous; conditions: in vivo; outline: as §1
Lung = assay: Drug level in lung of Balb/c mouse xenografted with human Calu3 cells assessed as aldehyde metabolite level at 60 mg/kg, iv using compound formulated in Solutol HS15 and ethyl alcohol measured after 24 hrs by HPLC/MS method; assay type: ADME, organism-based, Calu-3; parameters: dose 60 mg/kg, route intravenous; conditions: in vivo; outline: as §1
[10] = Stability in stock solution with Solutol HS15 and ethyl alcohol solvent at room temperature by HPLC method; assay type: physicochemical
Outline: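 Stock solutions were made by dissolving compound in 75% (w/v) Solutol HS15 in ethanol (about 20% v/v ethanol). Final concentrations were 8 mg/ml for prodrug and 5 mg/ml for parent. Stocks were stored at 4°C or room temperature; aliquots were frozen at −20°C before HPLC.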

Mus musculus [11] = assay: Toxicity in Balb/c mouse assessed as serum ALT level at 150 mg/kg, ip dosed daily for 3 days using compound formulated in Solutol HS15 and ethyl alcohol measured on day 6; assay type: organism-based; parameters: dose 150 mg/kg, route intraperitoneal; conditions: in vivo, 72 h
Mus musculus [12] = assay: Toxicity in Balb/c mouse assessed as mortality at 150 mg/kg, ip dosed daily for 3 days using compound formulated in Solutol HS15 and ethyl alcohol measured on day 5; assay type: organism-based; parameters: dose 150 mg/kg, route intraperitoneal; conditions: in vivo, 72 h
Mus musculus [13] = assay: Toxicity in Balb/c mouse assessed as changes in blood cell parameters at 150 mg/kg, ip dosed daily for 3 days using compound formulated in Solutol HS15 and ethyl alcohol measured after 48 hrs; assay type: organism-based; parameters: dose 150 mg/kg, route intraperitoneal; conditions: in vivo
Calu-3 = assay: Anticancer activity against human Calu3 cells at 0.03 to 30 uM by sulforhodamine B assay; assay type: functional, cell-based; outline: as §3
[14] = Stability in injectable solution with Solutol HS15 and ethyl alcohol and 0.9% NaCl assessed as drug hydrolysis within 7 hrs at room temperature by HPLC method; assay type: physicochemical; conditions: 7 h
NCI-H460 = assay: Anticancer activity against human H460 cells at 0.03 to 30 uM by sulforhodamine B assay; assay type: functional, cell-based; outline: as §3
Mus musculus [15] = assay: Toxicity in Balb/c mouse assessed as mortality level at 300 mg/kg, ip using compound formulated in Solutol HS15 and ethyl alcohol measured after 3 days; assay type: organism-based; parameters: dose 300 mg/kg, route intraperitoneal; conditions: in vivo, 72 h
Outline: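 Acute toxicity: 3 Balb/c mice (7–8 weeks) per group, given i.p. 300 mg/kg on day 1 and again on day 2. Deaths were recorded by day; survivors were followed for 2 weeks.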

Spleen = assay: Drug level in spleen of Balb/c mouse xenografted with human Calu3 cells assessed as aldehyde metabolite level at 60 mg/kg, iv using compound formulated in Solutol HS15 and ethyl alcohol measured after 24 hrs by HPLC/MS method; assay type: ADME, organism-based, Calu-3; parameters: dose 60 mg/kg, route intravenous; conditions: in vivo; outline: as §1
[16] = Drug level in intestine of Balb/c mouse xenografted with human Calu3 cells at 60 mg/kg, iv using compound formulated in Solutol HS15 and ethyl alcohol measured after 24 hrs by HPLC/MS method; assay type: ADME, organism-based, Calu-3; parameters: dose 60 mg/kg, route intravenous; conditions: read-out: Drug uptake; outline: as §1
Intestine = assay: Drug level in intestine of Balb/c mouse xenografted with human Calu3 cells assessed as aldehyde metabolite level at 60 mg/kg, iv using compound formulated in Solutol HS15 and ethyl alcohol measured after 24 hrs by HPLC/MS method; assay type: ADME, organism-based, Calu-3; parameters: dose 60 mg/kg, route intravenous; conditions: in vivo; outline: as §1
Liver = assay: Drug level in liver of Balb/c mouse xenografted with human Calu3 cells assessed as aldehyde metabolite level at 60 mg/kg, iv using compound formulated in Solutol HS15 and ethyl alcohol measured after 24 hrs by HPLC/MS method; assay type: ADME, organism-based, Calu-3; parameters: dose 60 mg/kg, route intravenous; conditions: in vivo; outline: as §1
[17] = Half life in Balb/c mouse at 25 mg/kg, iv using compound formulated in Solutol HS15 and ethyl alcohol by HPLC/MS method; assay type: ADME, organism-based; parameters: dose 25 mg/kg, route intravenous; conditions: in vivo
Outline: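 Balb/c mice received 25 mg/kg by tail vein in Solutol HS15/ethanol vehicle. Blood was drawn from the tail vein at 0, 1, 2, 3.5, 7 and 24 h, 3 mice per time point, into lithium-heparin tubes. Plasma (50 µl) was precipitated with 150 µl acetonitrile containing 0.2% formic acid and internal standard, iced 15 min, centrifuged, and the supernatant analyzed by HPLC/MS for parent and released drug.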

Mus musculus [18] = assay: Toxicity in Balb/c mouse assessed as serum ALP level at 150 mg/kg, ip dosed daily for 3 days using compound formulated in Solutol HS15 and ethyl alcohol measured on day 6; assay type: organism-based; parameters: dose 150 mg/kg, route intraperitoneal; conditions: in vivo, 72 h
Mus musculus [19] = assay: Toxicity in Balb/c mouse assessed as serum ALT level at 25 mg/kg, ip dosed daily for 8 days using compound formulated in Solutol HS15 and ethyl alcohol measured on day 6; assay type: organism-based; parameters: dose 25 mg/kg, route intraperitoneal; conditions: in vivo, 192 h
[20] = Stability in powder form in non-evacuated chambers at 37 degC after 14 days by HPLC method; assay type: physicochemical; conditions: read-out: Stability; outline: as §2

SMILES: OCc1cn(Cc2cccc(Cl)c2)c2ccccc12
- Activity (Mus musculus [1]): 4045 U/L
- concentration at 24 h [2]: 4200 ng/g
- Drug uptake (Tumour): 1.7 µg/g
- Stability [3]: Unstable
- Stability [4]: Stable
- Activity (Mus musculus [5]): Toxic
- Activity (Mus musculus [6]): 206.7 U/L
- Activity (Mus musculus [7]): 44 U/L
- Activity (NCI-H1299): inactive
- Activity (NCI-H157): Active
- concentration at 24 h [8]: 4200 ng/g
- degraded at 7 h [9]: > 20%
- Drug uptake (Kidney): 31 µg/g
- Drug uptake (Lung): 34.3 µg/g
- Stability [10]: 1 weeks
- Activity (Mus musculus [11]): 1936 U/L
- Activity (Mus musculus [12]): Toxic
- Activity (Mus musculus [13]): Non-toxic
- Activity (Calu-3): Active
- Stability [14]: Stable
- Activity (NCI-H460): Active
- Activity (Mus musculus [15]): Toxic
- Drug uptake (Spleen): 19.9 µg/g
- concentration at 24 h [16]: 14300 ng/g
- Drug uptake (Intestine): 30.1 µg/g
- Drug uptake (Liver): 25 µg/g
- half-life [17]: 30 min
- Activity (Mus musculus [18]): 3 U/L
- Activity (Mus musculus [19]): 80.3 U/L
- remaining at 336 h [20]: < 5%
